Measured values reported in ChEMBL document CHEMBL4265873, “Design and discovery of silybin analogues as antiproliferative compounds using a ring disjunctive - Based, natural product lead optimization approach” (Eur J Med Chem, 2017).
pIC50: −log10 of the molar value.

What was measured:
MCF7 [1] = test: Cytotoxicity in human MCF7 cells assessed as reduction in cell viability incubated for 68 hrs by MTT assay; format: functional, cell-based; conditions: MCF7, 68 h
In short: (§1)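 Cells were trypsinised and seeded at 5x10^3 cells/well. Compound was added at 0, 0.1, 0.3, 1, 3, 10, 30 and 100 µM for 68 h. MTT (4 mg/mL solution) was then added for 4 h, and the formazan was dissolved in DMSO. Absorbance read at 570 nm. IC50 was derived from % survival across the eight concentrations. Mean ± SD of three independent experiments, each in triplicate.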

ZR-75-1 = test: Cytotoxicity in human ZR-75-1 cells assessed as reduction in cell viability incubated for 68 hrs by MTT assay; format: functional, cell-based; conditions: ZR-75-1, 68 h; in short: as §1
BT-20 = test: Cytotoxicity in human BT20 cells assessed as reduction in cell viability incubated for 68 hrs by MTT assay; format: functional, cell-based; conditions: BT-20, 68 h; in short: as §1
MDA-MB-231 = test: Cytotoxicity in human MDA-MB-231 cells assessed as reduction in cell viability incubated for 68 hrs by MTT assay; format: functional, cell-based; conditions: MDA-MB-231, 68 h; in short: as §1
DU-145 = test: Cytotoxicity in human DU145 cells assessed as reduction in cell viability incubated for 68 hrs by MTT assay; format: functional, cell-based; conditions: DU-145, 68 h; in short: as §1
PANC-1 = test: Cytotoxicity in human PANC1 cells assessed as reduction in cell viability incubated for 68 hrs by MTT assay; format: functional, cell-based; conditions: PANC-1, 68 h; in short: as §1
2008 = test: Cytotoxicity in human OV2008 cells assessed as reduction in cell viability incubated for 68 hrs by MTT assay; format: functional, cell-based; conditions: Homo sapiens, 2008, 68 h; in short: as §1
A2780 = test: Cytotoxicity in human A2780 cells assessed as reduction in cell viability incubated for 68 hrs by MTT assay; format: functional, cell-based; conditions: A2780, 68 h; in short: as §1
[2] = Cytotoxicity in human CRL1459 cells assessed as reduction in cell viability incubated for 68 hrs by MTT assay; format: cell-based; in short: as §1
HEK293 = test: Cytotoxicity in HEK293 cells assessed as reduction in cell viability incubated for 68 hrs by MTT assay; format: cell-based; conditions: Homo sapiens, HEK293, 68 h; in short: as §1
CHO = test: Cytotoxicity in CHO cells assessed as reduction in cell viability incubated for 68 hrs by MTT assay; format: cell-based; conditions: Cricetulus griseus; in short: as §1
MCF7 [3] = test: Potency index, ratio of IC50 for silybin to IC50 for test compound for cytotoxicity in human MCF7 cells assessed as reduction in cell viability incubated for 68 hrs by MTT assay; format: functional

SMILES | pIC50 (MCF7 [1]) | pIC50 (ZR-75-1) | pIC50 (BT-20) | pIC50 (MDA-MB-231) | pIC50 (DU-145) | pIC50 (PANC-1) | pIC50 2008 | pIC50 (A2780) | pIC50 [2] | pIC50 (HEK293) | pIC50 (CHO) | Ratio IC50 (MCF7 [3])
O=C(/C=C/c1cccc(OCc2ccccc2)c1)c1ccccc1 | 5.01 | 5.07 | 4.59 | 4.70 | 4.37 | 4.63 | 5.31 | 5.17 | 5.11 | 4.85 | 4.66 | –
COc1ccc(C(=O)/C=C/c2cccc(OCc3ccccc3)c2)cc1 | 5.22 | 4.70 | 4.42 | 4.91 | 4.29 | 4.35 | 4.76 | 4.42 | 4.60 | 4.10 | 4.64 | –
Cc1ccc(C(=O)/C=C/c2cccc(OCc3ccccc3)c2)cc1 | 4.66 | 4.59 | 4.21 | 4.81 | 4.59 | 4.38 | 4.89 | 4.69 | 4.70 | 5.09 | 4.58 | –
O=C(/C=C/c1cccc(OCc2ccccc2)c1)c1ccccc1Br | 5.80 | 5.54 | 5.74 | 5.74 | 5.52 | 4.21 | 5.92 | 5.60 | 5.62 | 5.66 | 5.04 | 142
O=C(/C=C/c1cccc(OCc2ccccc2)c1)c1ccc(Cl)cc1Cl | 5.03 | 5.03 | 4.72 | 5.17 | 4.56 | 4.57 | 5.28 | 4.67 | 5.11 | 4.60 | 4.56 | –
O=C(/C=C/c1cccc(OCc2ccccc2)c1)c1cccc(Br)c1 | 5.10 | 5.08 | 5.15 | 5.16 | 5.04 | 5.19 | 5.24 | 5.20 | 5.14 | 5.15 | 5.04 | –
O=C(/C=C/c1cccc(OCc2ccccc2)c1)c1ccc(Br)cc1 | 5.19 | 5.19 | 5.13 | 5.19 | 5.24 | 5.68 | 6.00 | 5.74 | 5.28 | 5.27 | 5.05 | –
O=C(/C=C/c1ccccc1)c1ccccc1 [CHALCONE] | 4.90 | 4.86 | 4.68 | 5.17 | 4.30 | 4.59 | 4.48 | 4.17 | 5.19 | 4.97 | 4.64 | –
COc1cc([C@H]2Oc3cc([C@H]4Oc5cc(O)cc(O)c5C(=O)[C@@H]4O)ccc3O[C@@H]2CO)ccc1O [SILYBIN A] | 3.65 | – | – | – | – | – | – | – | – | – | – | –
COc1cc(C2Oc3cc(/C=C/C(=O)c4ccccc4O)ccc3OC2CO)ccc1O (stereo not given) | 4.92 | – | – | – | – | – | – | – | – | – | – | –
O=C(/C=C/c1cccc(OCc2ccccc2)c1)c1ccc(Cl)cc1 | 4.61 | 4.70 | 4.20 | 4.67 | 4.36 | 4.67 | 4.70 | 4.25 | 4.89 | 4.64 | 4.36 | –
O=C(/C=C/c1cccc(OCc2ccccc2)c1)c1ccc([N+](=O)[O-])cc1 | 4.76 | 4.42 | 4.09 | 4.63 | 4.28 | 4.60 | 4.31 | 4.25 | 4.59 | 4.23 | 4.08 | –
O=C(/C=C/c1cccc(OCc2ccccc2)c1)c1ccc(Cl)c(Cl)c1Cl | 5.62 | 5.21 | 5.41 | 5.62 | 5.19 | 5.62 | 5.82 | 5.82 | 5.60 | 5.62 | 5.07 | –
COc1cc([C@H]2Oc3cc([C@H]4Oc5ccccc5C(=O)[C@@H]4O)ccc3O[C@@H]2CO)ccc1O | 4.86 | – | – | – | – | – | – | – | – | – | – | –
